Source: PubChem BioAssay
The list is not random: actives were taken first. Their share in the collection is about 5.5%.
Yeast life ext: extends the lifespan of yeast. S. cerevisiae growth with nicotinamide, OD615; deaD strain in restrictive glucose medium. 130,000 tested, 0.68% active. inhibition of the nicotinamide effect, % at 10 µM;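 active = inhibition above a set limit, placed 3 SD over the median of all compounds, cut at about 26% in these data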;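 note: 0% = nicotinamide-treated wells and 100% = cells grown without nicotinamide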
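System: Modified budding yeast, DeaD strain | Buffer or medium: Restrictive glucose medium | Also added: 1.5 mM nicotinamide | Doses: 10 µM single point, 0.25% DMSO | Schedule: 48 h compound exposure at 30 °C, humidified | Detection: Absorbance at 615 nm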
Yeast growth inh: reduces growth of yeast BB579 in restrictive medium; S. cerevisiae BB579 growth, OD615, 48 h; inhibition, % at 10 µM; 140,000 tested, 0.51% active;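 active = inhibition above a set limit, 3 SD over the mean compound inhibition, cut at about 44% in these data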
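Material: Saccharomyces cerevisiae DeaD strain BB579, replicative lifespan model yeast; buffer or medium: CSMM-D restrictive synthetic medium containing dextrose (glucose); compound: 10 µM single dose, DMSO 0.25%; timing: 48 h compound exposure at 30 °C after 4 h preincubation; signal: turbidity as optical density at 615 nm; benchmarks: positive control amphotericin B 10 µg/mL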
WT yeast gro inh: growth inhibition of WT yeast, mitochondrial fusion screen. mitochondrial fusion phenotypic screen, WT strain. inhibition, % at 10 µM. 190,000 tested, 2.1% active; in the data active = inhibition above about 58%; tested in S. cerevisiae
Cl transport mod: modulators of human KCC2 chloride dependent transport. Q9H2X9. KCC2 cells, thallium flux FluoZin-2 fluorescence. B-score of Tl+ flux slope (higher = more flux/activation; lower = inhibition) at 10 µM. 190,000 tested, 2.2% active. AID 1456;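 active = thallium flux slope and its plate-corrected score both differing from the plate sample mean at a set confidence after two filtering rounds, in either direction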;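 note: slope of fluorescence scaled to starting intensity during 10 to 20 s after thallium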
Target sequence (Q9H2X9 whole entry, looked up): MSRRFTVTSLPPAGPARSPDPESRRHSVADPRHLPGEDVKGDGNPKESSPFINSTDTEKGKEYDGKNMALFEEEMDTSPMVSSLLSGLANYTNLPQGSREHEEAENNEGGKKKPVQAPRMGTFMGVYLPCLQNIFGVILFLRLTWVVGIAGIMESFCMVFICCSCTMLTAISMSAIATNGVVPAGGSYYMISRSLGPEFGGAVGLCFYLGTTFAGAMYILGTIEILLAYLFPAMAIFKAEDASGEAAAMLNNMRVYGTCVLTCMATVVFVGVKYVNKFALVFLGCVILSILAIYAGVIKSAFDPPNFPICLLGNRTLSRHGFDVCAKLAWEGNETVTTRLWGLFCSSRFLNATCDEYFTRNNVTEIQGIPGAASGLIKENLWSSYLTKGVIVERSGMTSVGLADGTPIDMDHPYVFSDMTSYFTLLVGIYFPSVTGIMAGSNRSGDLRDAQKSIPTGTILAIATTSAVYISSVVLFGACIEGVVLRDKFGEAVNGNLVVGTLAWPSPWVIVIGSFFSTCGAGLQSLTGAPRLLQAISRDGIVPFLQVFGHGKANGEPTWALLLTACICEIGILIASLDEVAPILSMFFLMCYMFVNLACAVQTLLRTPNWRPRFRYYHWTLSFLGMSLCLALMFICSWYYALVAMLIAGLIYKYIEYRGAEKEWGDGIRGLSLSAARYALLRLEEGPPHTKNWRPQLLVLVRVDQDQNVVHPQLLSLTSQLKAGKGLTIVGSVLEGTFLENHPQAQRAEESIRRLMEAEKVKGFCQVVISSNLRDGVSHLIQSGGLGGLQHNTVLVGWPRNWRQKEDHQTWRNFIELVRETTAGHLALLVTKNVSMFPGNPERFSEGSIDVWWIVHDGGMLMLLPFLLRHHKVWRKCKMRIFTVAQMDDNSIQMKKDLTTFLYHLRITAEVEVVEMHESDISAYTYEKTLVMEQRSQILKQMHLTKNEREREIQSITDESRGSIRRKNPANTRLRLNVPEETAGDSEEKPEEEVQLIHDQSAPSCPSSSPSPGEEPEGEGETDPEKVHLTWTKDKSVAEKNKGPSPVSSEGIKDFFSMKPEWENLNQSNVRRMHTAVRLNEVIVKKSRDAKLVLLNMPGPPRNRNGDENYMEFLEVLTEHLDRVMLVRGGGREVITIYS
RAM inhibit: inhibitors of the yeast RAM network. S. cerevisiae dse1pr::URA3 reporter, 5-FOA growth OD615, 2 d; analog-sensitive cbk1-as2 kinase mutant strain. inhibition, % at 50 µM. 190,000 tested, 1.8% active;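 active = inhibition above a set limit, 3 SD over mean compound inhibition, cut at about 8.4% in these data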;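 note: 0% = DMSO-only wells with no growth and 100% = 10 µM 1-NA-PP1 full growth; inhibition rescues growth on 5-FOA so higher OD means more RAM inhibition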
Active calls of the source: *; . = not tested or not shown.

SMILES	Yeast life ext	Yeast growth inh	WT yeast gro inh	Cl transport mod	RAM inhibit
CC1CC(C)CN(c2ncc3c(n2)CC(c2ccccc2)CC3=O)C1 (configuration not stated)	-10.7	-60.0	71.5*	.	2.1
c1ccc(C(Cc2nc(-c3cccnc3)no2)c2ccccc2)cc1	-3.6	-7.0	7.8	0.0183	2.8
CC1=Nc2ccccc2/C1=C/c1sc(=S)n(-c2cccc(C(=O)O)c2)c1O	.	.	7.0	-3.91*	10.0*
CC(=O)C(=Nc1ccccc1Cl)NNc1ccc(Cl)cc1	.	-56.3	60.0*	-0.458	5.1
CC(C)NC(=O)c1nn2c(C(F)(F)F)cc(-c3ccco3)nc2c1Cl	.	.	-3.7	-0.273	4.7
COc1cccc(-n2nnc3c(=O)n(CC(=O)Nc4cc(C)on4)cnc32)c1	.	.	2.1	1.7	5.2
CCN(CC)c1ccc2c(Cl)c(Br)c(=O)oc2c1	-0.9	-41.6	76.6*	-1.93	5.7
CCc1ccc(/C=C2\Oc3c(ccc(O)c3CN3CCN(CCO)CC3)C2=O)cc1	.	.	.	-0.95	.
Nc1cnc(CNc2ccccc2Cl)cn1	.	.	.	0.854	.
CCN1C(=O)N[C@H](c2ccc(Br)cc2)C(C(C)=O)=C1C	40.1*	-20.0	2.9	-0.373	-0.4
CSc1ccc(/C=C(\C#N)C(=O)NC2CCCCC2C)cc1 (configuration not stated)	8.8	-59.9	-1.3	1.71	8.3
COC(=O)C1=C(C(=O)OC)C(c2cc(Br)ccc2O)c2sc(=O)[nH]c2S1 (configuration not stated)	61.3*	-16.2	18.7	-5.93*	0.7
COc1cc(NC(=O)C(=O)NNC(=O)C2CCCCC2)c(OC)cc1Cl	5.7	-22.5	-9.7	51*	7.9
CC(NC(=O)C(=O)NCCCn1ccnc1)c1ccccc1 (configuration not stated)	.	.	-9.2	0.38	-0.5
COc1ccc(S(=O)(=O)N2CCC(C(=O)N3CCCCC3)CC2)cc1OC	6.3	-37.3	61.1*	.	-0.7
CC1(C)C=Cc2c(c3c(c4c(=O)c(-c5ccc(O)cc5)coc24)OC(C)(C)CC3)O1	.	.	71.4*	0.636	4.6
Cc1ccccc1OCc1nc(-c2ccc(NC(=O)c3ccco3)cc2)no1	-8.5	-39.3	35.5	.	2.7
CCOc1ccc(C(=O)Nc2ccc3c(c2)OCCO3)cc1[N+](=O)[O-]	.	.	-2.3	1.12	0.9
O=C(NC(=S)Nc1ccccc1)c1cc(-c2ccccc2)nc2ccccc12	-7.8	-31.0	37.0	17.9*	3.4
Clc1ccc(N/N=C/c2ccncc2)cc1Cl	-11.7	49.3*	63.6	0.177	-0.2
S=c1[nH]nc(COc2ccccc2)n1C1CCCCC1	-12.9	10.4	41.5	11.5*	2.6
COc1cccc2c1OCC(CN1CCN(CCC(C)C)C(CCO)C1)=C2 (configuration not stated)	.	.	3.8	-0.00506	1.4
O=Nc1c(O)n(Cc2ccc(Cl)c(Cl)c2)c2ccccc12	-34.0	87.3*	1.9	0.178	0.5
COc1cc2c(=O)n(-c3ccc(C)cc3)c(=O)n(CC(=O)c3ccc4c(c3)OCO4)c2cc1OC	-1.5	-52.8	-77.6	-0.178	9.1*
Cc1ccc(CC2SC(=Nc3ccccc3)N(c3ccccc3)C2=O)cc1 (configuration not stated)	11.6	-47.5	60.9*	-0.597	7.4
SMILES	Yeast life ext	Yeast growth inh	WT yeast gro inh	Cl transport mod	RAM inhibit
NC(=O)NOCc1ccc(Cl)cc1Cl	.	.	6.6	0.912	3.1
COc1ccc(OC)c(S(=O)(=O)NC(N)=NCCc2ccccc2)c1	.	.	2.3	-0.985	0.6
COc1ccccc1NC(=S)NCCC(c1ccccc1)c1ccccc1	-2.5	21.8	70.6*	-0.278	9.8*
CCOc1ccc(Br)cc1-c1noc(-c2cccs2)n1	-18.6	-33.2	4.0	0.483	8.8*
CSc1ccc(NC(=O)Nc2cc(C)ccn2)cc1	.	.	.	-0.343	.
COc1cc(OC)nc(Oc2ccccc2C(=O)Oc2ccccc2Cl)n1	3.5	-93.4	61.5*	-1.92	2.6
CC1(C)CCCN(C(=O)N2c3ccccc3Sc3ccccc32)C1	-6.7	-35.0	-1.4	0.0123	11.4*
CN(C)S(=O)(=O)c1cccc(NC(=O)CN2C(=O)NC(Cc3c[nH]c4ccccc34)C2=O)c1 (configuration not stated)	.	.	-4.5	.	0.5
Cc1ccc(C(C[N+](=O)[O-])n2nc(C)cc2C)cc1 (configuration not stated)	18.7	47.4*	-11.9	-1.72	-0.5
Cc1ccc(C)c(NC(=S)N=Nc2c(O)n(C)c3ccc(S(=O)(=O)N4CCOCC4)cc23)c1	5.4	-12.9	28.3	5.66*	5.2
CC(C)CC(COCc1ccc(Cl)cc1)N1CCN(C(=O)c2ccc(Cl)cc2Cl)CCC1=O (configuration not stated)	7.7	-17.1	41.7	-1.31	9.4*
COC(=O)c1ccc(CN2CCCC(CCC(=O)NCc3ccc(C)o3)C2)cc1 (configuration not stated)	.	.	-10.8	0.818	0.6
CCCc1ccc(OCc2ccccc2)c2c(=O)cc(C(=O)OCC)oc12	.	.	.	-0.863	.
COc1ccc(CCNC(=S)NC(=O)c2c(-c3ccccc3Cl)noc2C)cc1OC	.	.	.	0.274	.
Cc1cc2ccccn2c1C(=O)c1cc([N+](=O)[O-])cc([N+](=O)[O-])c1	.	.	41.0	-3.31	2.7
C=C(C)CNC(=S)N1CCNC(=O)C1CC(=O)OC (configuration not stated)	-1.6	13.8	-4.6	1.66	-0.4
O=[N+]([O-])c1ccc(Nc2nc(N/N=C/c3cccc(F)c3)nc(N3CCCC3)n2)cc1	-0.1	-8.9	26.1	0.163	3.6
O=C1c2oc3ccc(Cl)cc3c(=O)c2C(c2ccco2)N1CCN1CCOCC1 (configuration not stated)	13.8	-38.3	5.2	5.62*	-1.0
Cc1ccsc1/C=N/NC(=O)c1cccnc1	.	.	.	1.54	.
NC(=O)CSc1nnc(COc2ccccc2)n1C1CCCCC1	.	.	.	-0.046	.
COC(=O)c1ccc(-c2ccco2)n1Cc1nc(-c2ccc(OC)c(OC)c2)oc1C	-1.9	-78.2	11.9	-0.465	8.4*
Cc1cc(C)c2c(=O)[nH]c(SCc3ccccc3)nc2n1	.	.	-14.0	-1.92	1.9
N#Cc1nc(COc2ccc(-c3ccccc3)cc2)oc1NCCCN1CCOCC1	-26.6	28.4	76.8*	-0.847	-0.1
NC(=O)c1ccc(NC(=O)COC(=O)/C=C/c2ccc3c(c2)OCO3)cc1	.	.	.	0.803	.
Cc1nc(NC2=NCN(C3CCCCC3C)CN2)nc2ccccc12 (configuration not stated)	-16.8	-55.1	86.4*	-0.00662	0.9
COc1ccccc1CNC(=O)c1cn(C)c2ccc(S(=O)(=O)N3CCCC3)cc2c1=O	.	.	0.8	-0.0409	5.2
Cc1nc2sccn2c(=O)c1CCN1CCC(=C(c2ccc(F)cc2)c2ccc(F)cc2)CC1	0.7	-26.8	79.2*	-0.708	-0.4
